Consider 43 compounds from ChEMBL document CHEMBL2429814 (J Med Chem, 2013).

In test [1] the target is Metabotropic glutamate receptor 5 (Rattus norvegicus) (UniProt P31424). Briefly: Positive allosteric modulation of rat mGluR5 stably expressed in HEK293 cells assessed as increase in intracellular calcium level by Fluo-4AM dye-based fluorescence assay relative to glutamate. The test is classed as functional, cell-based.
The target of test [2] is T1, Metabotropic glutamate receptor 5 (Rattus norvegicus, UniProt P31424). Description: Positive allosteric modulation of rat mGluR5 stably expressed in HEK293 cells assessed as increase in intracellular calcium level by Fluo-4AM dye-based fluorescence assay. The test is classed as functional, cell-based. As to conditions: read-out: EC50. The method, boiled down:
(§1)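 HEK293 cells stably expressing rat mGlu5 (low receptor density line), 15,000 cells/well, grown overnight at 37°C/5% CO2. Loaded with Fluo-4AM for 50 min at 37°C in HBSS with 20 mM HEPES, 2.5 mM probenecid, pH 7.4. Triple add: compound, then EC20 glutamate 140 s later, then EC80 glutamate 60 s later. Calcium fluorescence read over time. Values are means of ≥3 independent experiments run in duplicate or triplicate.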
A general note: Calcium assays in cells follow changes in intracellular calcium, usually with a dye or a luminescent sensor.

Test [3] concerns the target T1, Metabotropic glutamate receptor 5. Description: Agonist activity at rat mGluR5 stably expressed in HEK293 cells assessed as increase in intracellular calcium level by Fluo-4AM dye-based fluorescence assay relative to glutamate. The following applies: read-out: Efficacy. The test is classed as cell-based. The method, boiled down:
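HEK293 cells stably expressing rat mGlu5 (low receptor density), 15,000 cells/well, grown overnight, then loaded with Fluo-4AM for 50 min at 37°C in HBSS/20 mM HEPES/2.5 mM probenecid, pH 7.4. Triple-add protocol: compound, then glutamate EC20 140 s later, then EC80 60 s later. Fluorescence read over time. At least three independent runs in duplicate or triplicate; response given as % of glutamate maximum.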

Test [4] shares this target. Briefly: Agonist activity at rat mGluR5 stably expressed in HEK293 cells assessed as increase in intracellular calcium level by Fluo-4AM dye-based fluorescence assay. The test is classed as cell-based. The method, boiled down: as §1
Test [5] has as its target Metabotropic glutamate receptor 5 (Rattus norvegicus) (UniProt P31424). Briefly: Potentiation of rat mGluR5 receptor stably expressed in HEK293 cells assessed as fold shift in glutamate concentration response curve at 10 uM relative to control. The test is classed as cell-based. The method, boiled down: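 HEK293 cells stably expressing rat mGlu5 were loaded with Fluo-4AM. Compound at 10 µM, or vehicle, was added, and a glutamate concentration-response curve followed 140 s later. The fold leftward shift of the glutamate curve was read from calcium fluorescence. Values are means of three independent experiments in triplicate.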

T1 sequence (P31424 whole entry): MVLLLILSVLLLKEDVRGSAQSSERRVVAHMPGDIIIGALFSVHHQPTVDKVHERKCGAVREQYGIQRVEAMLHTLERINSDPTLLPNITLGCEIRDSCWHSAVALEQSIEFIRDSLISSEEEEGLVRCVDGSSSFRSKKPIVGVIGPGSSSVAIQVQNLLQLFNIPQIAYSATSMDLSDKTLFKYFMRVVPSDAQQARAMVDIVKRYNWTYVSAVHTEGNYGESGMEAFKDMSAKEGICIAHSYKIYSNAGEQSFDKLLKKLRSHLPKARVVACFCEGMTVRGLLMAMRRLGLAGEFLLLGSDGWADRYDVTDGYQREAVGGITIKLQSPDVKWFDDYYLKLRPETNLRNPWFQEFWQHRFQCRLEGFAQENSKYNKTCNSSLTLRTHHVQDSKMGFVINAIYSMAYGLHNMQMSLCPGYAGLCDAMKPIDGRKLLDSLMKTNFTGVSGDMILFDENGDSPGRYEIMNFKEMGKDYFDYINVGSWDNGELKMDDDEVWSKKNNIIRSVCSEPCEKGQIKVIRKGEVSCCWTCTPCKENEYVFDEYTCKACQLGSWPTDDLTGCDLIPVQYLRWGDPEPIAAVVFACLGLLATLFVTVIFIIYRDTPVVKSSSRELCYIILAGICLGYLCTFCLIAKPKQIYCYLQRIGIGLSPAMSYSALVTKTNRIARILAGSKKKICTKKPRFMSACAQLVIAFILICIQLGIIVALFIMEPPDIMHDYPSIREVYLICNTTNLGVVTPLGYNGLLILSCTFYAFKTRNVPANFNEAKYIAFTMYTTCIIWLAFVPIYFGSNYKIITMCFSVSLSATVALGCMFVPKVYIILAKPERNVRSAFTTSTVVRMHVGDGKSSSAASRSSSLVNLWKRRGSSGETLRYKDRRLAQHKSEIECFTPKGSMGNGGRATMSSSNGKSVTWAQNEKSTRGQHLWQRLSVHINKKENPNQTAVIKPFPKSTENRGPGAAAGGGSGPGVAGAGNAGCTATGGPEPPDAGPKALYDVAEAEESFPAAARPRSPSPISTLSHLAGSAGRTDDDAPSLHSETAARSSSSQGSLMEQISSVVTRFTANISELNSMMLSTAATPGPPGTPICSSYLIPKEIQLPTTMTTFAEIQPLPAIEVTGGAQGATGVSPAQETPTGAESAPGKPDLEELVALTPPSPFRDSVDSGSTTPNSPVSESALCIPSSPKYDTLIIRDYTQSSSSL
Sequence of Metabotropic glutamate receptor 5 (Rattus norvegicus) (P31424 21-1203 limits assumed): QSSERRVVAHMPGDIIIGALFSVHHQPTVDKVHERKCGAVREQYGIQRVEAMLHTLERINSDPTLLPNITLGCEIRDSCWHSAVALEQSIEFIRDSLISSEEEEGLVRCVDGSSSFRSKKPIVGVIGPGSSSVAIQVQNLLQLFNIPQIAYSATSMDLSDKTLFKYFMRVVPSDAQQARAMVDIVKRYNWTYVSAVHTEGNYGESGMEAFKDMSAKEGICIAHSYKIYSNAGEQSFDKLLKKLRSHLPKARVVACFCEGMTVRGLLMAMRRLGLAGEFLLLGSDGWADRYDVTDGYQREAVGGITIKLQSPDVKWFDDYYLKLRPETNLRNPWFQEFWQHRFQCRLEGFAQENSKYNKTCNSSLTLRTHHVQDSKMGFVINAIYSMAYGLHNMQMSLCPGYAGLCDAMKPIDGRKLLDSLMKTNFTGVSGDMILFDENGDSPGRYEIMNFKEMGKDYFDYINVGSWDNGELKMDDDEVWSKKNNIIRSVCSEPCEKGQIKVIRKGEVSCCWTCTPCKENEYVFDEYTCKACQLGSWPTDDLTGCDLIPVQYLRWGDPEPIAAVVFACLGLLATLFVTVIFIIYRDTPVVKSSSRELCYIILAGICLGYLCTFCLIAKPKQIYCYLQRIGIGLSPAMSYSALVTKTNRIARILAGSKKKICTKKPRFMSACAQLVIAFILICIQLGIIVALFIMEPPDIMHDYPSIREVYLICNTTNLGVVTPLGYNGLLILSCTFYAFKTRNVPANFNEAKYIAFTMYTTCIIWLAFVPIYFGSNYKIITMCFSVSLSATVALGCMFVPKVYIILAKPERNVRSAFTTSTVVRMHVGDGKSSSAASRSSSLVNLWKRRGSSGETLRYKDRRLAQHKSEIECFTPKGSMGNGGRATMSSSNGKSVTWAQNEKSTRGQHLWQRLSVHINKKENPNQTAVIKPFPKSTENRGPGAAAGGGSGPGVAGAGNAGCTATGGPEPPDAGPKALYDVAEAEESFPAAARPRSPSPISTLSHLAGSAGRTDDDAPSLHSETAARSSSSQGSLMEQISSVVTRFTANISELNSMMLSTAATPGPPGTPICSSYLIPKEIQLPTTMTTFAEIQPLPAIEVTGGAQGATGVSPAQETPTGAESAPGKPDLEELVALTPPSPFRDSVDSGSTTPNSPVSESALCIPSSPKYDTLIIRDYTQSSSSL

Turning to `Cc1cc(C(=O)N[C@H](C)C(C)(C)O)ncc1C#Cc1cccc(F)c1`, in test [1], the Efficacy came out at 66.6%. For the same compound, the EC50 in test [2] was determined as 242 nM.
Turning to `CC(C)(O)CNC(=O)c1ccc(C#Cc2cccc(F)c2)cn1`, the Emax in test [3] stood at 20%. The EC50 in test [4] (read-out: EC50) was 4020 nM; in test [2], 34.6 nM. For the same compound, the Efficacy in test [1] was 61.5%.
As for `Cc1cc(C#Cc2cccc(F)c2)cnc1C(=O)N[C@H](C)C(C)(C)O`, the fold change (FC) in test [5] was determined as 2.3. For the same compound, the Efficacy in test [1] stood at 66.4%. The EC50 in test [2] stood at 105 nM.
With `C[C@@H](NC(=O)c1ccc(C#CC2CC2)cn1)C(C)(C)O`, the Efficacy in test [1] was 63.4%. In addition, the EC50 in test [2] was 1290 nM.
With `C[C@@H](NC(=O)c1ccc(C#Cc2cccc(F)c2)cn1)C(C)(C)F`, in test [3], the Emax worked out at 42.8%. Moreover, the EC50 in test [4] (read-out: EC50) worked out at 2060 nM; in test [2] it was 5.3 nM. In test [1], the Efficacy was found to be 68.6%.
On the same counts, the results for `C[C@H](NC(=O)c1ccc(C#Cc2cccc(F)c2)cn1)C(F)(F)F` are 21.4%, 1390 nM, 21.9 nM and 60.8%.
On the same counts, the results for `C[C@@H](NC(=O)c1ccc(C#Cc2cccnc2)cn1)C(C)(C)O` are 25.9%, 9300 nM, 344 nM and 71.5%.
`Cc1ccccc1C#Cc1ccc(C(=O)N[C@H](C)C(C)(C)O)nc1`: the Emax in test [3] amounted to 24.1%. The EC50 came out at 12400 nM in test [4] (read-out: EC50) and 217 nM in test [2]. The Efficacy in test [1] is 59.9%.
For `O=C(NCC(F)(F)F)c1ccc(C#Cc2cccc(F)c2)cn1` the same measures were 5.8%, 10700 nM, 224 nM and 67%.
Take `C[C@@H](NC(=O)c1ccc(C#Cc2cccc(F)c2)cn1)C(F)(F)F`: the fold change (FC) in test [5] worked out at 1.5. In test [1], the Efficacy was determined as 52.1%. Besides, the EC50 in test [2] was 20.8 nM.
Turning to `C[C@@H](NC(=O)c1ccc(C#Cc2ccc(F)cc2F)cn1)C(C)(C)O`, the Emax in test [3] is 38.2%. For the same compound, the EC50 is 3690 nM in test [4] (read-out: EC50) and 26.6 nM in test [2]. For the same compound, the Efficacy in test [1] was 61.2%.
For `C[C@H](NC(=O)c1ccc(C#Cc2cccc(F)c2)cn1)C(C)(C)C`, the Emax in test [3] amounted to 20%. Also, the EC50 in test [4] (read-out: EC50) came to 5400 nM; in test [2] it was 51.9 nM. In addition, in test [1], the Efficacy came to 70.8%.
As for `C[C@@H](NC(=O)c1ccc(C#Cc2cccc(F)c2)cn1)C(C)(C)C`, the Emax in test [3] is 31.2%. The results for the EC50 in test [4] (read-out: EC50) and in test [2] were 2750 nM and 17.8 nM, respectively. Besides, the Efficacy in test [1] was determined as 66%.
Regarding `O=C(NCC1CCC1)c1ccc(C#Cc2cccc(F)c2)cn1`, the Emax in test [3] was found to be 4.7%. Moreover, the EC50 in test [4] (read-out: pEC50 (converted)) was above 10000 nM; in test [2], 84 nM. The Efficacy in test [1] stood at 68.1%.
Consider `C[C@@H](NC(=O)c1ccc(C#Cc2ccc(F)cc2)cn1)C(C)(C)O`, for which the Emax in test [3] is 38.4%. Further, the figures for the EC50 in test [4] (read-out: EC50) and in test [2] were 1520 nM and 12.3 nM, respectively. Also, the Efficacy in test [1] turned out to be 66.2%.
On the same counts, the results for `CC(C)[C@H](C)NC(=O)c1ccc(C#Cc2cccc(F)c2)cn1` are 13.1%, 2220 nM, 20.4 nM and 66.7%.
For `CC(C)[C@@H](C)NC(=O)c1ccc(C#Cc2cccc(F)c2)cn1` the same measures were 22.5%, 1470 nM, 4.5 nM and 69.3%.
For `CCCNC(=O)c1ccc(C#Cc2cccc(F)c2)cn1` the same measures were 8.3%, 3010 nM, 34.4 nM and 65.9%.
Turning to `O=C(NCC1CC1)c1ccc(C#Cc2cccc(F)c2)cn1`, in test [5], the fold change (FC) worked out at 1.6. In test [1], the Efficacy was determined as 61.4%. The EC50 in test [2] stood at 36.7 nM.
With `C[C@@H](NC(=O)c1ccc(C#Cc2ncccc2F)cn1)C(C)(C)O`, the Emax in test [3] was determined as 29.2%. For the same compound, the EC50 in test [4] (read-out: EC50) amounted to 3700 nM; in test [2] it was 33.8 nM. Besides, the Efficacy in test [1] amounted to 60.6%.
As to `C[C@@H](NC(=O)c1ccc(C#Cc2ccc(F)cn2)cn1)C(C)(C)O`, the Emax in test [3] was found to be 13.5%. In addition, the EC50 was found to be 1700 nM in test [4] (read-out: EC50) and 28.2 nM in test [2]. Further, the Efficacy in test [1] is 64.6%.
As to `C[C@@H](NC(=O)c1ccc(C#Cc2cc(F)ccn2)cn1)C(C)(C)O`, the Emax in test [3] came out at 33%. Besides, the EC50 in test [4] (read-out: EC50) came out at 3980 nM; in test [2] it was 36 nM. Moreover, in test [1], the Efficacy was 66.2%.
For `CC(C)(CO)NC(=O)c1ccc(C#Cc2cccc(F)c2)cn1` the same measures were 9.3%, 729 nM, 7.9 nM and 60.9%.
Turning to `Cc1ccc(C#Cc2ccc(C(=O)N[C@H](C)C(C)(C)O)nc2)cc1`, in test [1], the Efficacy came out at 63.1%. Also, in test [2], the EC50 is 107 nM.
For `C[C@@H](NC(=O)c1ccc(C#Cc2cccc(F)n2)cn1)C(C)(C)O`, the Emax in test [3] stood at 8.3%. In addition, the results for the EC50 in test [4] (read-out: EC50) and in test [2] were 1300 nM and 13.6 nM, respectively. Besides, the Efficacy in test [1] amounted to 63%.
On the same counts, the results for `C[C@@H](NC(=O)c1nc(C#Cc2cccc(F)c2)cs1)C(C)(C)O` are 26.1%, 4780 nM, 33.5 nM and 62.1%.
For `Cc1nc(C#Cc2cccc(F)c2)ccc1C(=O)N[C@H](C)C(C)(C)O` the same measures were 9.2%, 1090 nM, 17.1 nM and 64.9%.
On to `C[C@@H](NC(=O)c1ncc(C#Cc2cccc(F)c2)cn1)C(C)(C)O`, for which, in test [3], the Emax turned out to be 19.2%. The values for the EC50 in test [4] (read-out: EC50) and in test [2] were 4130 nM and 47.6 nM, respectively. The Efficacy in test [1] came out at 64.1%.
`C[C@@H](NC(=O)c1ccc(C#Cc2cccc(F)c2)nn1)C(C)(C)O`: the Emax in test [3] came out at 16.5%. For the same compound, the EC50 in test [4] (read-out: EC50) is 2120 nM; in test [2] it was 21.9 nM. For the same compound, in test [1], the Efficacy came to 70.2%.
Turning to `CC1(NC(=O)c2ccc(C#Cc3ccncc3)cn2)COC1`, the Efficacy in test [1] amounted to 36%. Besides, the EC50 in test [2] was 691 nM.
In the case of `C[C@@H](NC(=O)c1ccc(C#Cc2ccccc2F)cn1)C(C)(C)O`, the Emax in test [3] turned out to be 29.6%. Also, the EC50 in test [4] (read-out: EC50) stood at 1160 nM; in test [2], 8 nM. Besides, the Efficacy in test [1] is 60%.
As to `CC(C)(C)NC(=O)c1ccc(C#Cc2cccc(F)c2)cn1`, the EC50 in test [2] was determined as 2.6 nM.
In the case of `C[C@@H](NC(=O)c1ccc(C#Cc2ccccn2)cn1)C(C)(C)C`, in test [3], the Emax is 24.2%. The EC50 in test [4] (read-out: EC50) was found to be 6110 nM; in test [2], 63.3 nM. Moreover, the Efficacy in test [1] was determined as 63%.
On the same counts, the results for `C[C@@H](NC(=O)c1ccc(C#Cc2cc(F)cc(F)c2)cn1)C(C)(C)O` are 37.9%, 3670 nM, 58.2 nM and 61.6%.
Take `CC1(CCNC(=O)c2ccc(C#Cc3cccc(F)c3)cn2)COC1`: in test [3], the Emax was 16.3%. Also, the EC50 stood at 2840 nM in test [4] (read-out: EC50) and 47.3 nM in test [2]. The Efficacy in test [1] worked out at 65.7%.
On the same counts, the results for `C[C@@H](NC(=O)c1cnc(C#Cc2cccc(F)c2)cn1)C(C)(C)O` are 17.2%, 3040 nM, 12.5 nM and 64.4%.
On the same counts, the results for `C[C@@H](NC(=O)c1ccc(C#Cc2ccccc2)cn1)C(C)(C)O` are 43.2%, 874 nM, 4.1 nM and 60.9%.
On the same counts, the results for `C[C@@H](NC(=O)c1ccc(C#Cc2ccncc2)cn1)C(C)(C)O` are 22.4%, 4660 nM, 43 nM and 66.6%.
Regarding `CC(C)(C)CNC(=O)c1ccc(C#Cc2cccc(F)c2)cn1`, the Emax in test [3] turned out to be 9.5%. The results for the EC50 in test [4] (read-out: EC50) and in test [2] were 2570 nM and 16.6 nM, respectively. For the same compound, the Efficacy in test [1] stood at 63.9%.
For `C[C@@H](NC(=O)c1ccc(C#Cc2cccc(F)c2)cc1)C(C)(C)O` the same measures were 43.6%, 1040 nM, 7.5 nM and 53.9%.
On the same counts, the results for `C[C@@H](NC(=O)c1ccc(C#Cc2cccc(F)c2)nc1)C(C)(C)O` are 26.6%, 6800 nM, 80 nM and 64.9%.
On the same counts, the results for `C[C@@H](NC(=O)c1ccc(C#CC2CCCC2)cn1)C(C)(C)O` are 14.8%, 9750 nM, 93.3 nM and 63.7%.
On to `Cc1cccc(C#Cc2ccc(C(=O)N[C@H](C)C(C)(C)O)nc2)c1`, for which the Emax in test [3] is 20.8%. The EC50 in test [4] (read-out: EC50) came to 1360 nM; in test [2] it was 6.5 nM. Moreover, the Efficacy in test [1] was determined as 68.6%.
